Source: ChEMBL document CHEMBL1157279, “8-methyl-pyridoxatin: A novel N-hydroxy pyridone from fungus OS-F61800 that induces erythropoietin in human cells” (1999)
Activity calls are given as the source filed them. The calls are words filed in the database; no cut-off is given here.

Legend:
Hep 3B2 [1] = experiment: Induction of erythropoietin gene expression in human Hep3B cells assessed as concentration resulting in maximum fold induction by luciferase reporter assay relative to control; type: functional
Outline: (§1)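 Hep3B epo-3 cells carrying an EPO-luciferase reporter; compounds tested at 0.1 to 30 µM, in triplicate in at least three experiments. Read-out is the ratio of light units with compound to a 0.5% DMSO vehicle control. TIR5x is the concentration giving fivefold induction; TIRmax is the minimum concentration giving maximum-fold induction. 10 µM CoCl2 served as positive control.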

Hep 3B2 [2] = experiment: Induction of erythropoietin gene expression in human Hep3B cells assessed as concentration resulting in five fold induction by luciferase reporter assay relative to control; type: functional; outline: as §1
[3] = Cytotoxicity against human Hep3B cells after 48 hrs by MTT assay; type: functional, Hep 3B2
Outline: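 Hep3B epo-3 cells, 48 h exposure, standard MTT assay; value is concentration giving 90% inhibition (IC90).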

Hep 3B2 [4] = experiment: Induction of erythropoietin protein expression in human Hep3B cells assessed per ml of protein at 10 uM by ELISA relative to control; type: functional
Outline: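 Hep3B epo-3 cells incubated 24 h with compound at a single 10 µM; native EPO secreted into culture measured by human EPO ELISA kit, in mU/mL culture, against a 0.5% DMSO vehicle control; 10 µM CoCl2 as positive control.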

With `C=C[C@]1(C)C[C@H](C)C[C@H](C)[C@H]1c1c(OC)ccn(OC)c1=O` the Activity (Hep 3B2 [1]) was “inactive” and the Activity (Hep 3B2 [2]) was “inactive”.
With `Cc1cc(C2CCCCC2)n(O)c(=O)c1.NCCO` [CICLOPIROX OLAMINE] the Activity (Hep 3B2 [1]) was 15 µM, the Activity (Hep 3B2 [2]) was 3 µM and the IC90 [3] was > 20 µM. The Activity (Hep 3B2 [4]) was 99 mU/mL.
With `C=C[C@]1(C)C[C@H](C)C[C@H](C)[C@H]1c1c(O)ccn(O)c1=O` the Activity (Hep 3B2 [1]) was 0.7 µM, the Activity (Hep 3B2 [2]) was 0.3 µM and the IC90 [3] was > 20 µM. It also gave an Activity (Hep 3B2 [4]) of 120 mU/mL.
